The values that follow come from ChEMBL document CHEMBL1154008, “Synthesis and in vitro activity of new tetrahydronaphtho[1,2-b]azepine derivatives against Trypanosoma cruzi and Leishmania chagasi parasites” (Bioorg Med Chem Lett, 2009).

The test system of series [1] is Trypanosoma cruzi. In words: Antiparasitic activity against Trypanosoma cruzi 320I04 epimastigotes […] after 72 hrs. The series is classed as functional, organism-based. Put shortly:
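Free parasite forms (T. cruzi 320I04 epimastigotes; L. chagasi MHOM/BR/74/PP75 promastigotes) exposed to compounds for 72 h at 27 °C. IC50/IC90 taken as the concentrations giving 50% or 90% growth inhibition. Values are representative of one experiment out of three.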

In series [2] the test system is Trypanosoma cruzi. As to the kind of experiment: Antiparasitic activity against Trypanosoma cruzi 320I04 intracellular amastigotes infected in african green monkey Vero cells after 72 hrs. The series is classed as functional, organism-based. The settings on record: 320I04, Vero.
The test system of a further series is Leishmania chagasi. As to the kind of experiment: Antiparasitic activity against Leishmania chagasi MHOM/BR/74/PP75 promastigotes infected in human THP1 cells after 72 hrs. To be noted: MHOM/BR/74/PP75, THP-1, 72 h.
Series [3] in a line: Cytotoxicity against african green monkey Vero cells after 72 hrs by MTT assay. The settings on record: chlorocebus sabaeus. The series is classed as cell-based. Put shortly: (§1)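 Vero or transformed THP-1 cells exposed to a 3-fold compound dilution series, in triplicate, for 72 h at 37 °C. Toxicity read by MTT reduction. CC50/CC90 taken as the concentrations killing 50% or 90% of cells. Values are representative of one experiment out of three.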

A short description of series [4]: Cytotoxicity against human THP1 cells after 72 hrs by MTT assay. The class given is cell-based. The settings on record: THP-1 cells. Put shortly:
as §1

Series [5] is described as follows: Selectivity index, ratio of CC50 for african green monkey Vero cells to IC50 for Trypanosoma cruzi 320I04 epimastigotes. The series is classed as functional. A digest of the protocol: (§2)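 SI calculated as Vero CC50 divided by T. cruzi IC50, or THP-1 CC50 divided by L. chagasi IC50. Both values come from 72 h exposures: parasites at 27 °C, mammalian cells at 37 °C with MTT read-out.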

Series [6] can be described thus: Selectivity index, ratio of CC50 for african green monkey Vero cells to IC50 for Trypanosoma cruzi 320I04 intracellular amastigotes. The series is classed as functional.
The nature of series [7]: Selectivity index, ratio of CC50 for human THP1 cells to IC50 for Leishmania chagasi MHOM/BR/74/PP75 promastigotes. The class given is functional, THP-1. A digest of the protocol: as §2

As a reminder, the IC50 is the concentration at which inhibition is half-maximal. A word on the IC90: it is the concentration at which the effect reaches the 90% level. As a reminder, the CC50 is the concentration at which the toxic effect on the cells reaches its halfway point. With `Cc1cccc([C@@H]2C[C@@H]3Cc4ccc5ccccc5c4N2O3)c1`, the IC50 was 17 µM in the series on Trypanosoma cruzi [1], above 100 µM in the series on Trypanosoma cruzi [2] and 35.2 µM with Leishmania chagasi. In addition, the values for the IC90 in the series on Trypanosoma cruzi [1], in the series with Trypanosoma cruzi [2] and in the series on Leishmania chagasi were 44.1 µM, above 100 µM and 41.2 µM, respectively. For the same molecule, the CC50 at 72 h in series [3] and in series [4] was above 300 µM throughout. The CC90 at 72 h in series [3] and in series [4] was above 300 µM each time. Moreover, the “Ratio CC50/IC50” value in series [5] is given as above 17.6; in series [6], above 3; in series [7], above 8.5.

Turning to `Clc1ccc([C@@H]2C[C@@H]3Cc4ccc5ccccc5c4N2O3)cc1`, the IC50 in the series with Trypanosoma cruzi [1] turned out to be 38.8 µM; in the series with Trypanosoma cruzi [2], 16.2 µM; in the series with Leishmania chagasi, 35.4 µM. Besides, the figures for the concentration for an effect of 90% (IC90) in the series on Trypanosoma cruzi [1], in the series with Trypanosoma cruzi [2] and in the series on Leishmania chagasi were 105 µM, 83.4 µM and 43.1 µM, respectively. For the same molecule, the figures for the cytotoxic concentration (CC50) at 72 h in series [3] and in series [4] were 287 µM and above 300 µM, respectively. Besides, the CC90 at 72 h in series [3] and in series [4] was above 300 µM throughout. The “Ratio CC50/IC50” value is 7.4 in series [5], above 17.7 in series [6] and above 8.5 in series [7].

For the molecule `Clc1ccc([C@@H]2C[C@@H]3Cc4ccc5ccccc5c4N2O3)c(Cl)c1`, the IC50 in the series on Trypanosoma cruzi [1] was 52.7 µM; in the series on Trypanosoma cruzi [2] it was above 250 µM; in the series on Leishmania chagasi it was 22.1 µM. For the same molecule, the results for the 90% effect concentration (IC90) in the series on Trypanosoma cruzi [1], in the series on Trypanosoma cruzi [2] and with Leishmania chagasi were above 250 µM, above 250 µM and 45.8 µM, respectively. Besides, the CC50 at 72 h in series [3] was 55 µM; in series [4], above 250 µM. Moreover, the CC90 at 72 h in series [3] and in series [4] was above 250 µM each time. Further, the “Ratio CC50/IC50” value in series [5] is recorded as 1; in series [6], below 0.2; in series [7], above 11.3.

In the case of `Fc1ccc([C@@H]2C[C@@H]3Cc4ccc5ccccc5c4N2O3)cc1`, the IC50 in the series with Trypanosoma cruzi [1] is 90.5 µM; in the series on Trypanosoma cruzi [2], above 100 µM; in the series with Leishmania chagasi, 70.4 µM. Moreover, the concentration for an effect of 90% (IC90) in the series with Trypanosoma cruzi [1] is above 300 µM; with Trypanosoma cruzi [2] it was above 100 µM; with Leishmania chagasi it was 113 µM. For the same molecule, the 50% cytotoxic concentration (CC50) at 72 h in series [3] and in series [4] was above 300 µM throughout. The CC90 at 72 h in series [3] and in series [4] was above 300 µM throughout. Further, the “Ratio CC50/IC50” value in series [5] is reported as above 3.3; in series [6] it was above 3; in series [7], above 4.3.

For the molecule `Brc1cccc([C@@H]2C[C@@H]3Cc4ccc5ccccc5c4N2O3)c1`, the IC50 came to 17.5 µM with Trypanosoma cruzi [1], 18.4 µM in the series with Trypanosoma cruzi [2] and 10.4 µM in the series on Leishmania chagasi. The IC90 came to 82.3 µM with Trypanosoma cruzi [1], 76.3 µM in the series on Trypanosoma cruzi [2] and 31.3 µM with Leishmania chagasi. The 50% cytotoxic concentration (CC50) at 72 h in series [3] and in series [4] was above 250 µM in each case. The CC90 at 72 h in series [3] and in series [4] was above 250 µM in each case. Further, the “Ratio CC50/IC50” value in series [5] is listed as above 14.3; in series [6], above 13.6; in series [7], above 24.

For the molecule `Clc1ccccc1[C@@H]1C[C@@H]2Cc3ccc4ccccc4c3N1O2`, the 50% inhibitory concentration (IC50) is 100 µM in the series on Trypanosoma cruzi [1], above 100 µM in the series on Trypanosoma cruzi [2] and 184 µM in the series with Leishmania chagasi. In addition, the concentration for an effect of 90% (IC90) in the series on Trypanosoma cruzi [1] is 293 µM; in the series on Trypanosoma cruzi [2], above 100 µM; in the series with Leishmania chagasi, above 300 µM. The CC50 at 72 h was 37.2 µM in series [3] and above 300 µM in series [4]. Further, the CC90 at 72 h in series [3] and in series [4] was above 300 µM each time. For the same molecule, the “Ratio CC50/IC50” value is reported as 0.4 in series [5], below 0.4 in series [6] and above 1.6 in series [7].

As to `COc1cccc([C@@H]2C[C@@H]3Cc4ccc5ccccc5c4N2O3)c1`, the figures for the half-inhibitory concentration (IC50) in the series on Trypanosoma cruzi [1], in the series with Trypanosoma cruzi [2] and with Leishmania chagasi were 82.7 µM, 89.6 µM and 16.4 µM, respectively. Besides, the values for the IC90 with Trypanosoma cruzi [1], in the series on Trypanosoma cruzi [2] and in the series on Leishmania chagasi were above 300 µM, above 100 µM and 49.5 µM, respectively. The half-maximal cytotoxic concentration (CC50) at 72 h in series [3] and in series [4] was above 300 µM throughout. Also, the CC90 at 72 h in series [3] and in series [4] was above 300 µM in each case. In addition, the “Ratio CC50/IC50” value in series [5] is listed as above 3.6; in series [6], above 3.3; in series [7], above 18.3.
